Data as given in ChEMBL document CHEMBL1134439, “Radioiodinated styrylbenzenes and thioflavins as probes for amyloid aggregates” (J Med Chem, 2001).

Columns and labels:
Mus musculus [1] = experiment: Biodistribution was measured in mice heart 6 hours after intravenous injection of [125I]-labeled styrylbenzene.; format: ADME, organism-based; details: in vivo
How it was run: (§1)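 ICR mice (2-3 months old, 20-30 g) under ether anesthesia received 5-10 µCi ¹²⁵I tracer in 0.15 mL saline by tail-vein injection. Animals were killed by cardiac excision at set times post-injection. Organs were removed, weighed and γ-counted. Values are % dose per organ against diluted injectate aliquots, taking blood and muscle as 7% and 40% of body weight. Mean of 3-4 mice ± SD.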

Mus musculus [2] = experiment: Biodistribution was measured in mice heart 60 minutes after intravenous injection of [125I]-labeled styrylbenzene.; format: ADME, organism-based; details: in vivo, 1 h; how it was run: as §1
Mus musculus [3] = experiment: Biodistribution was measured in mice kidney 2 minutes after intravenous injection of [125I]-labeled styrylbenzene.; format: ADME, organism-based; details: in vivo; how it was run: as §1
Mus musculus [4] = experiment: Biodistribution was measured in mice kidney 24 hours after intravenous injection of [125I]-labeled styrylbenzene.; format: ADME, organism-based; details: in vivo; how it was run: as §1
Mus musculus [5] = experiment: Biodistribution was measured in mice kidney 30 minutes after intravenous injection of [125I]-labeled styrylbenzene.; format: ADME, organism-based; details: in vivo, 0.5 h; how it was run: as §1
Mus musculus [6] = experiment: Biodistribution was measured in mice kidney 6 hours after intravenous injection of [125I]-labeled styrylbenzene.; format: ADME, organism-based; details: in vivo; how it was run: as §1
Mus musculus [7] = experiment: Biodistribution was measured in mice kidney 60 minutes after intravenous injection of [125I]-labeled styrylbenzene.; format: ADME, organism-based; details: in vivo, 1 h; how it was run: as §1
Mus musculus [8] = experiment: Biodistribution was measured in mice liver 2 minutes after intravenous injection of [125I]-labeled styrylbenzene.; format: ADME, organism-based; details: in vivo; how it was run: as §1
Mus musculus [9] = experiment: Biodistribution was measured in mice liver 24 hours after intravenous injection of [125I]-labeled styrylbenzene.; format: ADME, organism-based; details: in vivo; how it was run: as §1
Mus musculus [10] = experiment: Biodistribution was measured in mice liver 30 minutes after intravenous injection of [125I]-labeled styrylbenzene.; format: ADME, organism-based; details: in vivo, 0.5 h; how it was run: as §1
Mus musculus [11] = experiment: Biodistribution was measured in mice liver 60 minutes after intravenous injection of [125I]-labeled styrylbenzene.; format: ADME, organism-based; details: in vivo, 1 h; how it was run: as §1
Mus musculus [12] = experiment: Biodistribution was measured in mice muscle 24 hourss after intravenous injection of [125I]-labeled styrylbenzene.; format: ADME, organism-based, Muscle tissue; details: in vivo; how it was run: as §1
Mus musculus [13] = experiment: Biodistribution was measured in mice muscle 30 minutes after intravenous injection of [125I]-labeled styrylbenzene.; format: ADME, organism-based, Muscle tissue; details: in vivo, 0.5 h; how it was run: as §1
Mus musculus [14] = experiment: Biodistribution was measured in mice muscle 6 hours after intravenous injection of [125I]-labeled styrylbenzene.; format: ADME, organism-based, Muscle tissue; details: in vivo; how it was run: as §1
Mus musculus [15] = experiment: Biodistribution was measured in mice muscle 60 minutes after intravenous injection of [125I]-labeled styrylbenzene.; format: ADME, organism-based, Muscle tissue; details: in vivo, 1 h; how it was run: as §1
Mus musculus [16] = experiment: Biodistribution was measured in mice skin 2 minutes after intravenous injection of [125I]-labeled styrylbenzene.; format: ADME, organism-based, Zone of skin; details: in vivo; how it was run: as §1
Mus musculus [17] = experiment: Biodistribution was measured in mice skin 24 hours after intravenous injection of [125I]-labeled styrylbenzene.; format: ADME, organism-based, Zone of skin; details: in vivo; how it was run: as §1
Mus musculus [18] = experiment: Biodistribution was measured in mice skin 30 minutes after intravenous injection of [125I]-labeled styrylbenzene.; format: ADME, organism-based, Zone of skin; details: in vivo, 0.5 h; how it was run: as §1
Mus musculus [19] = experiment: Biodistribution was measured in mice skin 6 hours after intravenous injection of [125I]-labeled styrylbenzene.; format: ADME, organism-based, Zone of skin; details: in vivo; how it was run: as §1
Mus musculus [20] = experiment: Biodistribution was measured in mice skin 60 minutes after intravenous injection of [125I]-labeled styrylbenzene.; format: ADME, organism-based, Zone of skin; details: in vivo, 1 h; how it was run: as §1
Mus musculus [21] = experiment: Biodistribution was measured in mice spleen 2 minutes after intravenous injection of [125I]-labeled styrylbenzene.; format: ADME, organism-based; details: in vivo; how it was run: as §1
Mus musculus [22] = experiment: Biodistribution was measured in mice spleen 24 hours after intravenous injection of [125I]-labeled styrylbenzene.; format: ADME, organism-based; details: in vivo
Mus musculus [23] = experiment: Biodistribution was measured in mice spleen 30 minutes after intravenous injection of [125I]-labeled styrylbenzene.; format: ADME, organism-based; details: in vivo, 0.5 h
How it was run: (§2)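 ICR mice (2-3 months old, 20-30 g) under ether anesthesia; 0.15 mL saline containing 5-10 µCi ¹²⁵I tracer injected into tail vein. Sacrifice by cardiac excision at set times; organs removed, weighed, γ-counted. Expressed as % dose per organ versus diluted aliquots of injectate. Mean of three or four mice ± SD.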

Mus musculus [24] = experiment: Biodistribution was measured in mice spleen 60 minutes after intravenous injection of [125I]-labeled styrylbenzene.; format: ADME, organism-based; details: in vivo, 1 h; how it was run: as §2
Mus musculus [25] = experiment: Biodistribution was measured in mice blood 2 minutes after intravenous injection of [125I]-labeled styrylbenzene.; format: ADME, organism-based; details: in vivo; how it was run: as §1
Mus musculus [26] = experiment: Biodistribution was measured in mice blood 24 hours after intravenous injection of [125I]-labeled styrylbenzene.; format: ADME, organism-based; details: in vivo; how it was run: as §1
Mus musculus [27] = experiment: Biodistribution was measured in mice blood 30 minutes after intravenous injection of [125I]-labeled styrylbenzene.; format: ADME, organism-based; details: in vivo, 0.5 h; how it was run: as §1
Mus musculus [28] = experiment: Biodistribution was measured in mice lung 2 minutes after intravenous injection of [125I]-labeled styrylbenzene.; format: ADME, organism-based; details: in vivo; how it was run: as §1
Mus musculus [29] = experiment: Biodistribution was measured in mice lung 24 hours after intravenous injection of [125I]-labeled styrylbenzene.; format: ADME, organism-based; details: in vivo, in the assay text read “thioflavin” for “styrylbenzene”; how it was run: as §1
Mus musculus [30] = experiment: Biodistribution was measured in mice lung 30 minutes after intravenous injection of [125I]-labeled styrylbenzene.; format: ADME, organism-based; details: in vivo, 0.5 h; how it was run: as §1
Mus musculus [31] = experiment: Biodistribution was measured in mice lung 6 hours after intravenous injection of [125I]-labeled styrylbenzene.; format: ADME, organism-based; details: in vivo, in the assay text read “thioflavin” for “styrylbenzene”; how it was run: as §1
Mus musculus [32] = experiment: Biodistribution was measured in mice lung 60 minutes after intravenous injection of [125I]-labeled styrylbenzene.; format: ADME, organism-based; details: in vivo, 1 h; how it was run: as §1
Mus musculus [33] = experiment: Biodistribution was measured in mice muscle 2 minutes after intravenous injection of [125I]-labeled styrylbenzene.; format: ADME, organism-based, Muscle tissue; details: in vivo, in the assay text read “thioflavin” for “styrylbenzene”; how it was run: as §1
Mus musculus [34] = experiment: Biodistribution was measured in mice brain 6 hours after intravenous injection of [125I]-labeled styrylbenzene; format: ADME, organism-based; details: in vivo; how it was run: as §1
Mus musculus [35] = experiment: Biodistribution was measured in mice brain 60 minutes after intravenous injection of [125I]-labeled styrylbenzene; format: ADME, organism-based; details: in vivo, 1 h; how it was run: as §1
Mus musculus [36] = experiment: Biodistribution was measured in mice heart 2 minutes after intravenous injection of [125I]-labeled styrylbenzene.; format: ADME, organism-based; details: in vivo; how it was run: as §1
Mus musculus [37] = experiment: Biodistribution was measured in mice heart 24 hours after intravenous injection of [125I]-labeled styrylbenzene.; format: ADME, organism-based; details: in vivo; how it was run: as §1
Mus musculus [38] = experiment: Biodistribution was measured in mice heart 30 minutes after intravenous injection of [125I]-labeled styrylbenzene.; format: ADME, organism-based; details: in vivo, 0.5 h; how it was run: as §1
Mus musculus [39] = experiment: Biodistribution was measured in mice blood 6 hours after intravenous injection of [125I]-labeled styrylbenzene.; format: ADME, organism-based; details: in vivo; how it was run: as §1
Mus musculus [40] = experiment: Biodistribution was measured in mice blood 60 minutes after intravenous injection of [125I]-labeled styrylbenzene.; format: ADME, organism-based; details: in vivo, 1 h; how it was run: as §1
Mus musculus [41] = experiment: Biodistribution was measured in mice brain 2 minutes after intravenous injection of [125I]-labeled styrylbenzene; format: ADME, organism-based; details: in vivo, in the assay text read “thioflavin” for “styrylbenzene”; how it was run: as §1
Mus musculus [42] = experiment: Biodistribution was measured in mice brain 24 hours after intravenous injection of [125I]-labeled styrylbenzene; format: ADME, organism-based; details: in vivo, in the assay text read “thioflavin” for “styrylbenzene”; how it was run: as §1
Mus musculus [43] = experiment: Biodistribution was measured in mice brain 30 minutes after intravenous injection of [125I]-labeled styrylbenzene; format: ADME, organism-based; details: in vivo, 0.5 h; how it was run: as §1
[44] = target: Amyloid-beta precursor protein (Homo sapiens, UniProt P05067); experiment: Inhibition constant for aggregates of amyloid beta compared to [125I]IMSB
How it was run: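 Aβ(1-40) or Aβ(1-42) aggregated at 0.5 or 0.25 mg/mL respectively in pH 7.4 buffer (10 mM sodium phosphate, 1 mM EDTA), 37 °C, 36-42 h with shaking. Competition against ¹²⁵I radioligand with fibrils 10-50 nM (final), 10% EtOH, 1 mL. Incubation 3 h room temperature. Bound ligand collected by GF/B filtration, γ-counted. Ki by nonlinear regression. Mean ± SEM, three experiments in duplicate.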

Mus musculus [45] = experiment: Biodistribution was measured in mice liver 6 hours after intravenous injection of [125I]-labeled styrylbenzene.; format: ADME, organism-based; details: in vivo, in the assay text read “thioflavin” for “styrylbenzene”; how it was run: as §1
Mus musculus [46] = experiment: Biodistribution was measured in mice spleen 6 hours after intravenous injection of [125I]-labeled thioflavin.; details: in vivo

Amyloid-beta precursor protein, sequence (P05067 whole entry): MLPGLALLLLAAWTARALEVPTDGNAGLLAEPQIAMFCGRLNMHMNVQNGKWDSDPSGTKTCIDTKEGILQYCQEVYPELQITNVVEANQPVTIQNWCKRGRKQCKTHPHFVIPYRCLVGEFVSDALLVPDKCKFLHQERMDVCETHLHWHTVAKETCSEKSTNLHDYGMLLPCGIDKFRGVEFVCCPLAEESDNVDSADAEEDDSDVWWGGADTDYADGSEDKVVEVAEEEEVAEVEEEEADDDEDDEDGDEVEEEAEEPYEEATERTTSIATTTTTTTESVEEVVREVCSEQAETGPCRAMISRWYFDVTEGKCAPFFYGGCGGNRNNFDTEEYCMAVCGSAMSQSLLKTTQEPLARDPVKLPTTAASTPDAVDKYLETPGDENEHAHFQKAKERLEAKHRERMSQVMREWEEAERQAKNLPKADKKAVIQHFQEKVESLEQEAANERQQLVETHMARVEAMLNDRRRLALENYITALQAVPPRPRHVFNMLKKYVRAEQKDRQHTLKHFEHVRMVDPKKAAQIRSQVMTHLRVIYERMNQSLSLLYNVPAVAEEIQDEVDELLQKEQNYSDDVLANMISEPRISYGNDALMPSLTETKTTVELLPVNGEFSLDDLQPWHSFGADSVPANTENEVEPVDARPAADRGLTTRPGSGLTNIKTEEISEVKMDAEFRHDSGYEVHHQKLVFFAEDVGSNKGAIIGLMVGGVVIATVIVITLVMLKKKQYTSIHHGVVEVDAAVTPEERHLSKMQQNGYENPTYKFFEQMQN

Dose/organ (Mus musculus [1]): 0.05%
Dose/organ (Mus musculus [2]): 0.17%
Dose/organ (Mus musculus [3]): 5.42%
Dose/organ (Mus musculus [4]): 0.06%
Dose/organ (Mus musculus [5]): 2.24%
Dose/organ (Mus musculus [6]): 0.54%
Dose/organ (Mus musculus [7]): 2.23%
Dose/organ (Mus musculus [8]): 31.62%
Dose/organ (Mus musculus [9]): 0.3%
Dose/organ (Mus musculus [10]): 10.93%
Dose/organ (Mus musculus [11]): 9.21%
Dose/organ (Mus musculus [12]): 0.33%
Dose/organ (Mus musculus [13]): 12.89%
Dose/organ (Mus musculus [14]): 2.93%
Dose/organ (Mus musculus [15]): 12.81%
Dose/organ (Mus musculus [16]): 3.2%
Dose/organ (Mus musculus [17]): 0.2%
Dose/organ (Mus musculus [18]): 7.4%
Dose/organ (Mus musculus [19]): 3.8%
Dose/organ (Mus musculus [20]): 12.8%
Dose/organ (Mus musculus [21]): 0.59%
Dose/organ (Mus musculus [22]): 0.01%
Dose/organ (Mus musculus [23]): 0.2%
Dose/organ (Mus musculus [24]): 0.17%
Dose/organ (Mus musculus [25]): 15.74%
Dose/organ (Mus musculus [26]): 0.29%
Dose/organ (Mus musculus [27]): 3.26%
Dose/organ (Mus musculus [28]): 5.91%
Dose/organ (Mus musculus [29]): 0.03%
Dose/organ (Mus musculus [30]): 0.72%
Dose/organ (Mus musculus [31]): 0.21%
Dose/organ (Mus musculus [32]): 0.78%
Dose/organ (Mus musculus [33]): 17.81%
Dose/organ (Mus musculus [34]): 0.65%
Dose/organ (Mus musculus [35]): 1.57%
Dose/organ (Mus musculus [36]): 1.79%
Dose/organ (Mus musculus [37]): 0.01%
Dose/organ (Mus musculus [38]): 0.2%
Dose/organ (Mus musculus [39]): 1.44%
Dose/organ (Mus musculus [40]): 3.79%
Dose/organ (Mus musculus [41]): 0.6%
Dose/organ (Mus musculus [42]): 0.04%
Dose/organ (Mus musculus [43]): 0.9%
Ki [44]: > 5 µM
Dose/organ (Mus musculus [45]): 1.52%
Dose/organ (Mus musculus [46]): 0.04%
SMILES: CN(C)c1ccc(-c2nc3ccc(I)cc3s2)cc1
